Results on 35 molecules are retold here after ChEMBL document CHEMBL1143247, “Vesicular monoamine transporter substrate/inhibitor activity of MPTP/MPP+ derivatives: a structure-activity study” (J Med Chem, 2008).

In general, Ki refers to the dissociation constant of the complex between target and ligand, obtained from inhibition or displacement. In general, Km refers to the substrate concentration at which the rate is half of its maximum. For orientation: Vmax means the rate approached at saturating substrate.

In series [1] the target is Synaptic vesicular amine transporter (Bos taurus) (UniProt Q27963). Briefly: Ratio of Km for dopamine uptake at VMAT in bovine chromaffin granule ghosts to Ki for VMAT in bovine chromaffin granule ghosts. The gist of the method:
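Ratio of Km for DA to Ki for the inhibitor. Both were determined on the same ghost preparation for each compound, to normalize day-to-day variation in DA Km between preparations. Ki comes from DA-uptake competition in resealed bovine chromaffin granule ghosts (5 mM Mg-ATP, pH 7.0, 30 °C, HPLC-EC read-out). Km for DA comes from initial uptake rates fitted to Michaelis–Menten.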

Series [2] concerns the target Synaptic vesicular amine transporter (Bos taurus, UniProt Q27963). Description: Inhibition of dopamine uptake at VMAT in bovine chromaffin granule ghosts. The gist of the method:
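Resealed bovine chromaffin granule ghosts preincubated 10 min at 30 °C in 0.3 M sucrose, 10 mM HEPES, 5 mM Mg-ATP, 5 mM MgSO₄, 100 µg/mL catalase, pH 7.0. Inhibitor then added for 2 min before starting uptake with DA. Aliquots taken at 6 min intervals, pelleted, washed and extracted in 0.1 M HClO₄. Intragranular catecholamines measured by HPLC-EC. Ki obtained by fitting typically 4–5 inhibitor × 6 DA concentrations to a competitive model. Errors are fitting standard errors.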

Substrate in series [3]: C[n+]1ccc(-c2ccc(O)cc2)cc1
Briefly: (§1) Activity of VMAT in bovine chromaffin granule ghosts assessed as drug uptake. The note with it: Bos taurus. The gist of the method: (§2)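 Resealed bovine adrenal chromaffin granule ghosts, prepared fresh from frozen membrane stores, preincubated 10 min at 30 °C in 0.3 M sucrose, 10 mM HEPES, 5 mM Mg-ATP, 5 mM MgSO₄, 100 µg/mL catalase, pH 7.0. Test substrate added without DA. Aliquots taken at 6 min intervals, diluted into ice-cold sucrose/HEPES, pelleted, washed, extracted with 0.1 M HClO₄. Intragranular substrate measured by HPLC-UV. Km and Vmax come from Michaelis–Menten fits of initial rates at 12 substrate concentrations.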

Substrate in series [4]: Cc1ccc(-c2cc[n+](C)cc2)cc1
The description is as §1. The note with it: Bos taurus. The gist of the method:
as §2

Substrate in series [5]: COc1ccc(-c2cc[n+](C)cc2)cc1
The series is described as §1. The note with it: Bos taurus. Summed up:
as §2

Substrate in series [6]: C[n+]1ccc(-c2cccc(O)c2)cc1
Described as §1. The note with it: Bos taurus. The gist of the method:
as §2

Substrate in series [7]: CN1CC=C(c2ccccc2)CC1
The description is as §1. The note with it: Bos taurus. The gist of the method: as §2

Substrate in series [8]: C[n+]1ccc(-c2ccccc2)cc1
Described as §1. Conditions: Bos taurus. Summed up:
as §2

Turning to `C=C(C[n+]1ccc(-c2ccccc2)cc1)c1ccc(-c2ccccc2)cc1`, the Dopamine Km / inhibitor Ki ratio in series [1] was found to be 11.3. This molecule also gave an inhibition constant (Ki) in series [2] of 4.5 µM.
For the molecule `C[N+]1=CC=C(c2ccccc2)CC1`, in series [1], the Dopamine Km / inhibitor Ki ratio came to 0.7. This molecule came in with a Ki in series [2] of 53 µM.
In turn, `COc1ccc2c3c([nH]c2c1)[C@H]1C[C@H]2[C@H](C[C@@H](O)[C@H](OC)[C@H]2C(=O)O)CN1CC3` had a Ki in series [2] of 10 µM.
As to `C[n+]1ccc(-c2cccc(O)c2)cc1`, the Dopamine Km / inhibitor Ki ratio in series [1] turned out to be 9.7. In series [2], this molecule gave a Ki of 2.4 µM.
Taken in the same sequence, the figures for `CN1CC=C(c2ccc(F)cc2)CC1` were 0.9 and 49.7 µM.
Take `CN1CC=C(c2ccccc2N)CC1`: the Dopamine Km / inhibitor Ki ratio in series [1] is 0.1. Further, affinity in series [2] was put at a Ki of 193 µM.
`C[n+]1cccc(-c2cccc(O)c2)c1`: the Dopamine Km / inhibitor Ki ratio in series [1] worked out at 1.2. In series [2], this molecule showed an inhibitory constant (Ki) of 36.6 µM.
On to `CN1CC=C(c2ccc(O)cc2)CC1`, for which the Dopamine Km / inhibitor Ki ratio in series [1] amounted to 0.3. The molecule further gave a Ki in series [2] of 134 µM.
On to `C[n+]1ccc(-c2cccc(C(F)(F)F)c2)cc1`, for which, in series [1], the Dopamine Km / inhibitor Ki ratio is 1.8. Besides, the Ki in series [2] came out at 24.6 µM.
The like results for `C[n+]1ccc(-c2ccc(C(F)(F)F)cc2)cc1` were, in that order, 1.3 and 33.8 µM.
Take `C=C(C[n+]1ccc(-c2ccc(OC)cc2)cc1)c1ccccc1`: in series [1], the Dopamine Km / inhibitor Ki ratio worked out at 8.7. In series [2], the inhibition constant Ki was determined as 2.8 µM.
As to `C[n+]1ccc(-c2cccc(Cl)c2)cc1`, in series [1], the Dopamine Km / inhibitor Ki ratio worked out at 1.1. Affinity in series [2] was put at a Ki of 46.3 µM.
As for `C=C(CN1CCN(c2ccccc2)CC1)c1ccccc1`, the Dopamine Km / inhibitor Ki ratio in series [1] stood at 24.1. Further, the Ki in series [2] is 1.4 µM.
Take `C[n+]1ccc(-c2ccc(Cl)cc2)cc1`: in series [1], the Dopamine Km / inhibitor Ki ratio is 5.8. Also, the inhibition constant Ki in series [2] came to 7.6 µM.
Regarding `C[n+]1ccc(-c2ccc(O)cc2)cc1`, the Dopamine Km / inhibitor Ki ratio in series [1] is 0.7. Moreover, in series [2], the affinity corresponds to a Ki of 82 µM.
Regarding `C=C(C[n+]1ccc(-c2ccccc2)cc1)c1ccccc1`, in series [1], the Dopamine Km / inhibitor Ki ratio was found to be 0.9. Also, in series [2], the inhibition constant (Ki) is 38.4 µM.
`Cc1ccccc1C1=CCN(C)CC1` gave a Ki in series [2] of 38.4 µM.
Consider `C=C(C[n+]1ccc(-c2ccc(O)cc2)cc1)c1ccc(Br)cc1`, for which the Dopamine Km / inhibitor Ki ratio in series [1] stood at 41.5. Besides, the inhibition constant Ki in series [2] was 0.5 µM.
The molecule `CN1CC=C(c2ccccc2)CC1` displayed a Ki in series [2] of 52.5 µM.
Take `COc1cc2c(cc1OC)C1CC(=O)C(CC(C)C)CN1CC2` (centres undefined) [TETRABENAZINE]: the inhibition constant Ki in series [2] was 0.004 µM.
For the molecule `C[n+]1ccc(-c2ccc(F)cc2)cc1`, the Dopamine Km / inhibitor Ki ratio in series [1] was determined as 1. The molecule further showed an inhibitory constant (Ki) in series [2] of 51.3 µM.
As to `COc1ccc(-c2cc[n+](C)cc2)cc1`, the Dopamine Km / inhibitor Ki ratio in series [1] was determined as 0.2. In series [2], this molecule came in with a Ki of 106 µM.
The like results for `C=C(C[n+]1ccc(C2CCCCC2)cc1)c1ccccc1` were, in that order, 0.7 and 53 µM.
Turning to `Cc1ccccc1-c1cc[n+](C)cc1`, the Dopamine Km / inhibitor Ki ratio in series [1] is 0.3. In series [2], the inhibition constant (Ki) is 95 µM.
For the molecule `CN1CC=C(c2cccc(Cl)c2)CC1`, the Dopamine Km / inhibitor Ki ratio in series [1] was found to be 1.6. For the same molecule, the inhibition constant (Ki) in series [2] worked out at 27.7 µM.
`C[n+]1ccc(-c2ccccc2)cc1`: the affinity in series [2], expressed as Ki, was 92 µM.
Consider `C=C(C[n+]1ccc(-c2cccc(O)c2)cc1)c1ccc(I)cc1`, for which the Dopamine Km / inhibitor Ki ratio in series [1] amounted to 55. Also, the affinity in series [2] corresponds to a Ki of 0.4 µM.
As to `Cc1c[n+](C)ccc1-c1ccc(O)cc1`, the Dopamine Km / inhibitor Ki ratio in series [1] amounted to 0.8. In series [2], this molecule had a Ki of 65 µM.
In the case of `COC(=O)[C@H]1[C@H]2C[C@@H]3c4[nH]c5cc(OC)ccc5c4CCN3C[C@H]2C[C@@H](OC(=O)c2cc(OC)c(OC)c(OC)c2)[C@@H]1OC` [RESERPINE], the Ki in series [2] stood at 0.001 µM.
As to `CN1CC=C(c2cccc(O)c2)CC1`, the Dopamine Km / inhibitor Ki ratio in series [1] came to 1.7. For the same molecule, in series [2], the inhibitory constant (Ki) worked out at 25.8 µM.
Turning to `C=C(CN1CCC(c2ccccc2)CC1)c1ccccc1`, the Dopamine Km / inhibitor Ki ratio in series [1] is 1.8. The Ki in series [2] was determined as 16.4 µM.
As for `C=C(C[n+]1ccc(-c2ccccc2)nc1)c1ccccc1`, in series [1], the Dopamine Km / inhibitor Ki ratio was found to be 2.7. Besides, the affinity in series [2], expressed as Ki, was 13.4 µM.
On to `Cc1ccc(-c2cc[n+](C)cc2)cc1`, for which, in series [1], the Dopamine Km / inhibitor Ki ratio was determined as 1. In series [2], this molecule yielded an inhibitory constant (Ki) of 51.8 µM.
On to `C[n+]1cccc(-c2ccc(O)cc2)c1`, for which the Dopamine Km / inhibitor Ki ratio in series [1] came to 0.1. Also, the Ki in series [2] stood at 338 µM.

B1: Synaptic vesicular amine transporter (Bos taurus), Q27963 (protein)
chain: MALSELALLRRLQESRHSRKLILFIVFLALLLDNMLLTVVVPIIPSYLYSIEHEKDALEIQTAKPGLTASAPGSFQNIFSYYDNSTMVTGNSTDHLQGALVHEATTQHMATNSSSASSDCPSEDKDLLNENVQVGLLFASKATVQLLTNPFIGLLTNRIGYPIPMFTGFCIMFISTVMFAFSRTYAFLLIARSLQGIGSSCSSVAGMGMLASVYTDDEERGNAMGIALGGLAMGVLVGPPFGSVLYEFVGKTAPFLVLAALVLLDGAIQLFVLQPSRVQPESQKGTPLTTLLRDPYILIAAGSICFANMGIAMLEPALPIWMMETMCSHKWQLGVAFLPASVSYLIGTNVFGILAHKMGRWLCALLGMIIVGMSILCIPLAKNIYGLIAPNFGVGFAIGMVDSSMMPIMGYLVDLRHVSVYGSVYAIADVAFCMGYAIGPSAGGAIAKAIGFPWLMTIIGIIDILFAPLCFFLRSPPAKEEKMAILMDHNCPIKTKMYTQNSSQSHPIGEDEESESD
Take B1: the Km in series [3] is 107 µM; in series [4], 41.3 µM; in series [5] it was 135 µM; in series [6], 8.4 µM; in series [7], 409 µM; in series [8], 73 µM. Besides, the maximal velocity (Vmax) in series [3] is 1.6 nmol/mg/min; in series [4], 0.9 nmol/mg/min; in series [5] it was 1.6 nmol/mg/min; in series [6], 1.9 nmol/mg/min; in series [7], 1.7 nmol/mg/min; in series [8], 1.4 nmol/mg/min.
